Tests used:
[1] = target: T1, NAD-dependent protein deacetylase sirtuin-2 (Homo sapiens, UniProt Q8IXJ6); assay: (§1) Inhibition of recombinant human C-terminal His-tagged SIRT2 (50 to 389 end residues) expressed in Escherichia coli using p53 derived (379 to 382 residues) fluorogenic peptide substrate RHKK(Ac)-AMC preincubated for 10 mins followed by substrate addition in presence of NAD+ by fluorescence assay
T1 sequence (Q8IXJ6 whole entry): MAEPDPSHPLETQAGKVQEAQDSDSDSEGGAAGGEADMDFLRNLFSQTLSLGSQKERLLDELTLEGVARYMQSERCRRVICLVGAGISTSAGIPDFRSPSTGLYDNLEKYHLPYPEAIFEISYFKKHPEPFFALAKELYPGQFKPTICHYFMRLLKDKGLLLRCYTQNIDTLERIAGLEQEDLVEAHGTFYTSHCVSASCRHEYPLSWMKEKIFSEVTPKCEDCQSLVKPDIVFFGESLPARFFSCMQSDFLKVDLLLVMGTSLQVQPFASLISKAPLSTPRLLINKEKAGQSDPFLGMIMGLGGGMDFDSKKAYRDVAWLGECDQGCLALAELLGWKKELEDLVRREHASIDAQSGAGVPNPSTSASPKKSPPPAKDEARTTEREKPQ
Procedure, shortened: (§2)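 Two-step fluorogenic assay with p53 379–382 RHKK(Ac)-AMC. Compound (from 10 mM DMSO stock) preincubated ~10 min with human SIRT before substrate addition. Developer then releases fluorophore, read at ex 360/em 460 nm.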

[2] = target: T2, NAD-dependent protein deacetylase sirtuin-2 (Homo sapiens) (UniProt Q8IXJ6); assay: as §1, with “coli at 10 uM” for “coli”, “assay relative to control” for “assay”; procedure, shortened: as §2
T2 sequence (whole entry): T1 sequence (Q8IXJ6 whole entry)

Structure (SMILES) | IC50 [1] [µM] | inhibition [2] [%]
O=c1c2c3c(sc2ncn1Cc1cccc2ccccc12)CC(NCc1cncnc1)CC3 (stereo not drawn) | 6.45 | 86
Cc1ccc(NC2CCc3c(sc4ncn(Cc5cccc6cccnc56)c(=O)c34)C2)cc1 (stereo not drawn) | 4.25 | 78
COc1ccc2ccccc2c1Cn1cnc2sc3c(c2c1=O)CCC(NCC1CCOC1)C3 (stereo not drawn) | 6.03 | 85
COc1ccc2ccccc2c1Cn1cnc2sc3c(c2c1=O)CCC(NCc1ccncc1)C3 (stereo not drawn) | 1.2 | 95
COc1cccc(CNC2CCc3c(sc4ncn(Cc5ccccc5OC)c(=O)c34)C2)c1 (stereo not drawn) | 13.4 | 69
Cc1noc(C)c1CNC1CCc2c(sc3ncn(Cc4cccc5cccnc45)c(=O)c23)C1 (stereo not drawn) | 6.94 | 80
O=c1c2c3c(sc2ncn1Cc1cccc2ccccc12)CC(NCc1ccncc1)CC3 (stereo not drawn) | 3.58 | 92
O=c1c2c3c(sc2ncn1Cc1cccc2ccccc12)CC(NCc1ccccn1)CC3 (stereo not drawn) | 7.68 | 81
O=c1c2c3c(sc2ncn1Cc1cccc2cccnc12)CC(NC1CCc2ccccc21)CC3 (stereo not drawn) | 3.09 | 91
O=c1c2c3c(sc2ncn1Cc1cccc2cccnc12)CC(NCc1ccccc1Cl)CC3 (stereo not drawn) | 3.8 | 85
COc1ccc2ccccc2c1Cn1cnc2sc(CCNC3CCOCC3)c(C)c2c1=O | 8.15 | 68
COc1ccc2ccccc2c1Cn1cnc2sc(CCNCc3ccncc3)c(C)c2c1=O | 2.93 | 94
O=c1c2c3c(sc2ncn1Cc1cccc2cccnc12)CC(NCc1ccncc1)CC3 (stereo not drawn) | 3.68 | 83
Cc1noc(C)c1CNC1CCc2c(sc3ncn(Cc4cccc5ccccc45)c(=O)c23)C1 (stereo not drawn) | 1.85 | 85
COc1ccccc1CNC1CCc2c(sc3ncn(Cc4ccccc4OC)c(=O)c23)C1 (stereo not drawn) | 9.59 | 72
COc1ccc2ccccc2c1Cn1cnc2sc3c(c2c1=O)CCC(NCc1ccccn1)C3 (stereo not drawn) | 3.12 | 83
COc1ccccc1Cn1cnc2sc3c(c2c1=O)CCC(NCc1ccccc1)C3 (stereo not drawn) | 10.4 | 75
O=c1c2c3c(sc2ncn1Cc1ccc2ccccc2c1)CC(NCC1CCCCC1)CC3 (stereo not drawn) | 5.53 | 87
O=c1c2c3c(sc2ncn1Cc1cccc2cccnc12)CC(NC1CCCc2ccccc21)CC3 (stereo not drawn) | 5.49 | 80
COc1ccc(Cn2cnc3sc4c(c3c2=O)CCC(NC2CCOCC2)C4)c2ccccc12 (stereo not drawn) | 5.06 | 81
O=c1c2c3c(sc2ncn1Cc1ccc2ccccc2c1)CC(NCc1ccccn1)CC3 (stereo not drawn) | 8.67 | 81
O=c1c2c3c(sc2ncn1Cc1cccc2cccnc12)CC(NCc1ccc(Cl)cc1)CC3 (stereo not drawn) | 1.27 | 94
O=c1c2c3c(sc2ncn1Cc1cccc2cccnc12)CC(NCc1cccnc1)CC3 (stereo not drawn) | 2.92 | 91
O=c1c2c3c(sc2ncn1Cc1cccc(-c2ccccc2)c1)CC(NCCC1CCCCC1)CC3 (stereo not drawn) | 3.74 | 90
O=c1c2c3c(sc2ncn1Cc1cccc2ccccc12)CC(NCCc1cccnc1)CC3 (stereo not drawn) | 9.57 | 80
O=c1c2c3c(sc2ncn1Cc1cccc2ccccc12)CC(NCc1cccnc1)CC3 (stereo not drawn) | 2.99 | 89
O=c1c2c3c(sc2ncn1Cc1ccc2ccccc2c1)CC(NCc1ccco1)CC3 (stereo not drawn) | 11.7 | 72

Structure (SMILES) | IC50 [1] [µM] | inhibition [2] [%]
COc1ccc2ccccc2c1Cn1cnc2sc(CCNCc3cccnc3)c(C)c2c1=O | 2.15 | 93
O=c1c2c3c(sc2ncn1Cc1cccc2cccnc12)CC(NCc1cccc(Cl)c1)CC3 (stereo not drawn) | 2.84 | 88
O=c1c2c3c(sc2ncn1Cc1cccc2ccccc12)CC(NCc1ccco1)CC3 (stereo not drawn) | 7.61 | 70
O=c1c2c3c(sc2ncn1Cc1cccc2cccnc12)CC(NCCC1CCCCC1)CC3 (stereo not drawn) | 5.85 | 81
COc1ccc(NC2CCc3c(sc4ncn(Cc5cccc6cccnc56)c(=O)c34)C2)cc1 (stereo not drawn) | 2.48 | 82
COc1ccc2ccccc2c1Cn1cnc2sc3c(c2c1=O)CCC(NCCc1cccnc1)C3 (stereo not drawn) | 10.3 | 66
O=c1c2c3c(sc2ncn1Cc1cccc2cccnc12)CC(NCc1ccccc1)CC3 (stereo not drawn) | 2.5 | 93
O=c1c2c3c(sc2ncn1Cc1cccc2ccccc12)CC(NCCc1ccncc1)CC3 (stereo not drawn) | 5.79 | 75
COc1ccc(CNC2CCc3c(sc4ncn(Cc5ccc6ccccc6c5)c(=O)c34)C2)cc1 (stereo not drawn) | 3.82 | 86
O=c1c2c3c(sc2ncn1Cc1cccc2cccnc12)CC(NCc1ccco1)CC3 (stereo not drawn) | 4.16 | 80
O=c1c2c3c(sc2ncn1Cc1cccc2cccnc12)CC(NCc1cccs1)CC3 (stereo not drawn) | 2.56 | 88
O=c1c2c3c(sc2ncn1Cc1cccc2cccnc12)CC(NCc1cccc(F)c1)CC3 (stereo not drawn) | 1.72 | 94
COc1ccc2ccccc2c1Cn1cnc2sc3c(c2c1=O)CCC(NCc1cccs1)C3 (stereo not drawn) | 6.03 | 69
COc1ccc(CNC2CCc3c(sc4ncn(Cc5cccc6ccccc56)c(=O)c34)C2)cn1 (stereo not drawn) | 7.59 | 75
COc1ccc(CNC2CCc3c(sc4ncn(Cc5cccc6ccccc56)c(=O)c34)C2)cc1 (stereo not drawn) | 3.2 | 78
COc1ccccc1CNC1CCc2c(sc3ncn(Cc4c(OC)ccc5ccccc45)c(=O)c23)C1 (stereo not drawn) | 2.24 | 89
COc1ccccc1CNC1CCc2c(sc3ncn(Cc4cccc5cccnc45)c(=O)c23)C1 (stereo not drawn) | 5.61 | 85
COc1ccc(CNC2CCc3c(sc4ncn(Cc5cccc6cccnc56)c(=O)c34)C2)cn1 (stereo not drawn) | 2.65 | 90
O=c1c2c3c(sc2ncn1Cc1ccc2ccccc2c1)CC(NCCc1cccnc1)CC3 (stereo not drawn) | 8.68 | 77
O=c1c2c3c(sc2ncn1Cc1cccc(-c2ccccc2)c1)CC(NC1CCCC1)CC3 (stereo not drawn) | 1.52 | 98
COc1ccc(CNCCc2sc3ncn(Cc4c(OC)ccc5ccccc45)c(=O)c3c2C)cc1 | 3.36 | 89
O=c1c2c3c(sc2ncn1Cc1ccc2ccccc2c1)CC(NCCc1ccncc1)CC3 (stereo not drawn) | 9.6 | 72
COc1ccccc1Cn1cnc2sc3c(c2c1=O)CCC(NCC1CCCCC1)C3 (stereo not drawn) | 9.18 | 79
COc1ccc2ccccc2c1Cn1cnc2sc3c(c2c1=O)CCC(NCC1CCCO1)C3 (stereo not drawn) | 1.9 | 90
COc1ccccc1Cn1cnc2sc3c(c2c1=O)CCC(NC1CCc2ccccc21)C3 (stereo not drawn) | 16.3 | 70
Cc1nn(C)c(C)c1CNC1CCc2c(sc3ncn(Cc4cccc5ccccc45)c(=O)c23)C1 (stereo not drawn) | 4.2 | 85
O=c1c2c3c(sc2ncn1Cc1cccc(-c2ccccc2)c1)CC(NCCN1CCCC1)CC3 (stereo not drawn) | 3.78 | 77

Source: ChEMBL document CHEMBL4004822, “Thienopyrimidinone Based Sirtuin-2 (SIRT2)-Selective Inhibitors Bind in the Ligand Induced Selectivity Pocket” (J Med Chem, 2017)
